# According to paper PMC3188381 (Anti-cancer drugs, 2011):
# Like-named read-outs stand apart in the source and are kept apart here.
# Experiments:
# [1] = Range-finding toxicity study; conditions: rats, oral, 8 days observation
# [2] = tested on: SKOV3 ovarian cancer cells; assay: Proliferation assay; assay type: cell-based, human; conditions: read-out: IC50 (μM) SKOV3
# [3] = tested on: SKOV3 cells; assay: TUNEL staining, SKOV3; assay type: cell-based, human; conditions: SKOV3, 24 hours, 5 μM 9ING41; vs DMSO
# Outline: (§1)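 Cells plated at 5 × 10^4 per chamber-slide well, attached overnight at 37 °C, then treated 24 h with test compound or 0.1% DMSO. Fixed in 4% paraformaldehyde. Stained with a colorimetric TUNEL kit per manufacturer. Brown TUNEL-positive cells counted in 3 fields imaged with a 20× objective, from triplicate experiments.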
# [4] = tested on: OVCA432 ovarian cancer cells; assay: Proliferation assay; assay type: cell-based, human; conditions: read-out: IC50 (μM) OVCA432
# [5] = tested on: OVCA432 cells; assay: DAPI staining for apoptotic cells, OVCA432; assay type: cell-based, human; conditions: OVCA432, 24 hrs; 50 μM LiCl, 5 μM 9ING41, 25 μM SB216763; vs DMSO
# Outline: (§2)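 OVCA432 grown in supplemented MEM and SKOV3 in McCoy's 5A, both with 10% FBS, at 37 °C, 5% CO2. Cells plated at 5 × 10^4 per chamber-slide well and left to attach overnight. Exposed one day to test compound or 0.1% DMSO, then fixed in 4% paraformaldehyde and mounted in DAPI medium. Nuclei with condensed DNA or […] fragmentation counted in 3 fields (20× objective), triplicate experiments.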
# [6] = tested on: SKOV3 cells; assay: Western blot of cell lysates, SKOV3; assay type: cell-based, human; conditions: for Cleaved PARP protein expression / Cleaved caspase-3 protein expression: SKOV3, 24 hours, 50 μM LiCl, 5 μM 9ING41, 25 μM SB216763
# Outline: (§3)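 Lysates taken after 24 h treatment with test compound or 0.1% DMSO, in Tris-HCl pH 7.6/NaCl/NP-40/deoxycholate/SDS buffer with protease and phosphatase inhibitors, protein equalised by BCA. Run on reducing 10% Bis-Tris gels and transferred to PVDF. Blocked in 5% milk TBS-T; cleaved caspase-3 in 5% BSA PBS-0.5% tween; cyclin D1 in 5% BSA TBS-T. Probed with rabbit primaries (total GSK3β, actin as controls) and HRP anti-rabbit, detected by chemiluminescence. Densitometry from triplicate blots.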
# [7] = tested on: SKOV3 cells; assay: DAPI staining for apoptotic cells, SKOV3; assay type: cell-based, human; conditions: SKOV3, 24 hrs; 5 μM 9ING41; vs DMSO
# Outline: as §2
# [8] = Bioavailability and plasma pharmacokinetics; assay type: in vivo, Sprague-Dawley rats; conditions: rat
# Outline: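 Male Sprague-Dawley rats dosed at 10 mg/kg iv and 400 mg/kg po. Blood drawn into EDTA (n=3), kept on ice and processed within 30 min. Plasma spun at 2–8 °C for 15 min and stored at -80 °C. Acetonitrile with 100 ng/ml hexylnicotinate internal standard added, then vortexed and centrifuged at 18000g. Supernatant run by LC-MS/MS. Non-compartmental PK analysis.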
# [9] = tested on: OVCA432 cells; assay: TUNEL staining, OVCA432; assay type: cell-based, human; conditions: OVCA432, 24 hours, 5 μM 9ING41; vs DMSO
# Outline: as §1
# [10] = tested on: OVCA432 cells; assay: Western blot of cell lysates, OVCA432; assay type: cell-based, human; conditions: for Cleaved PARP protein expression / Cleaved caspase-3 protein expression: OVCA432, 24 hours, 50 μM LiCl, 5 μM 9ING41, 25 μM SB216763
# Outline: as §3
# [11] = tested on: SKOV3 ovarian cancer cells; conditions: cited from earlier work
# [12] = tested on: SKOV3 xenograft; conditions: drugs and cells mixed before subcutaneous injection; cited from earlier work
# [13] = SKOV3 cells, 4 days (96 hours), concentration required to kill 50% of the cells
# [14] = OVCA432 cells, 4 days (96 hours), concentration required to kill 50% of the cells
smiles,measurement,setting,value
Cn1cc(C2=C(c3coc4ccc(F)cc34)C(=O)NC2=O)c2cc3c(cc21)OCO3 [9-ING-41],Maximum tolerated dose (MTD),[1],greater than 500 mg/kg
same,IC50,[2]; [13],10.5 µM
same,Apoptosis (TUNEL-positive cells),[3],significantly increased apoptosis
same,IC50,[4]; [14],11.2 µM
same,Induction of apoptosis (DAPI),[5],induced apoptosis
same,Cyclin D1 expression,"[6]; SKOV3, 5 μM 9ING41, 24 hours",increased
same,Phosphorylation of GSK3β ser9 (normalized to total GSK3β),"[6]; SKOV3, 5 μM 9ING41, 24 hours",increased phosphorylation
same,Phosphorylation of glycogen synthase,"[6]; SKOV3, 5 μM 9ING41, 24 hours",significantly inhibited
same,Cleaved PARP protein expression,[6],cleaved product of PARP was detected
same,Cleaved caspase-3 protein expression,[6],increase in cleaved caspase-3
same,Induction of apoptosis (DAPI),[7],induced apoptosis
same,AUC (area under the concentration-time curve),[8]; iv 10 mg/kg,2740 ng·h/mL
same,CL (systematic clearance),[8]; iv 10 mg/kg,61.5 mL/min/kg
same,Co (plasma concentration at T = 0),[8]; iv 10 mg/kg,1390 ng/mL
same,T1/2 (apparent elimination half-life),[8]; iv 10 mg/kg,4.85 h
same,V (volume of distribution),[8]; iv 10 mg/kg,26.2 L/kg
same,Elimination half-life,[8]; iv 10 mg/kg and po 400 mg/kg,4.0 to 4.85 h
same,Volumes of distribution,[8]; iv 10 mg/kg and po 400 mg/kg,≥ 26 L/kg
same,Plasma level C,"[8]; iv 10 mg/kg, 0.083 h",1390 ng/mL
same,Plasma level C,"[8]; iv 10 mg/kg, 0.167 h",1410 ng/mL
same,Plasma level C,"[8]; iv 10 mg/kg, 0.5 h",1190 ng/mL
same,Plasma level C,"[8]; iv 10 mg/kg, 1 h",690 ng/mL
same,Plasma level C,"[8]; iv 10 mg/kg, 2 h",367 ng/mL
same,Plasma level C,"[8]; iv 10 mg/kg, 4 h",139 ng/mL
same,Plasma level C,"[8]; iv 10 mg/kg, 6 h",77 ng/mL
same,Plasma level C,"[8]; iv 10 mg/kg, 8 h",41 ng/mL
same,Plasma level C,"[8]; iv 10 mg/kg, 24 h",6.7 ng/mL
same,AUC (area under the concentration-time curve),[8]; po 400 mg/kg,4950 ng·h/mL
same,CL (systematic clearance),[8]; po 400 mg/kg,2210 mL/min/kg
same,T1/2 (apparent elimination half-life),[8]; po 400 mg/kg,4.0 h
same,V (volume of distribution),[8]; po 400 mg/kg,810 L/kg
same,F (bioavailability),[8]; po 400 mg/kg vs iv 10 mg/kg,4.5%
same,Plasma level C,"[8]; po 400 mg/kg, 0.083 h",4.7 ng/mL
same,Plasma level C,"[8]; po 400 mg/kg, 0.167 h",18.2 ng/mL
same,Plasma level C,"[8]; po 400 mg/kg, 0.5 h",156 ng/mL
same,Plasma level C,"[8]; po 400 mg/kg, 1 h",540 ng/mL
same,Plasma level C,"[8]; po 400 mg/kg, 2 h",820 ng/mL
same,Plasma level C,"[8]; po 400 mg/kg, 4 h",934 ng/mL
same,Plasma level C,"[8]; po 400 mg/kg, 6 h",340 ng/mL
same,Plasma level C,"[8]; po 400 mg/kg, 8 h",123 ng/mL
same,Plasma level C,"[8]; po 400 mg/kg, 24 h",8.3 ng/mL
same,Apoptosis (TUNEL-positive cells),[9],significantly increased apoptosis
same,Phosphorylation of GSK3β ser9 (normalized to total GSK3β),"[10]; OVCA432, 5 μM 9ING41, 24 hours",increased phosphorylation
same,Phosphorylation of glycogen synthase,"[10]; OVCA432, 5 μM 9ING41, 24 hours",significantly inhibited
same,Cleaved PARP protein expression,[10],cleaved product of PARP was detected
same,Cleaved caspase-3 protein expression,[10],increase in cleaved caspase-3
COc1cccc2c(C3=C(c4cn(C)c5cc(Cl)c(F)cc45)C(=O)NC3=O)coc12 [9-ING-87],IC50,[2]; [13],42.7 µM
same,IC50,[4]; [14],10.7 µM
"[Cl-].[Li+] [LiCl, Lithium chloride, reference compound]",Growth inhibition of SKOV3,[11],growth inhibited
same,SKOV3 tumor growth,[12],significantly slow SKOV3 tumor growth
same,Induction of apoptosis (DAPI),[5],induced apoptosis
same,Cleaved PARP protein expression,[6],absence
same,Cleaved caspase-3 protein expression,[6],absence
same,Cleaved PARP protein expression,[10],absence
same,Cleaved caspase-3 protein expression,[10],absence
"Cn1cc(C2=C(c3ccc(Cl)cc3Cl)C(=O)NC2=O)c2ccccc21 [SB216763, reference compound]",IC50,"[2]; Homo sapiens, SK-OV-3, 96 h",> 50 µM
same,Growth inhibition of SKOV3,[11],growth inhibited
same,IC50,"[4]; Homo sapiens, OVCA432, 96 h",> 50 µM
same,Induction of apoptosis (DAPI),[5],induced apoptosis
same,Cleaved PARP protein expression,[6],absence
same,Cleaved caspase-3 protein expression,[6],absence
same,Cleaved PARP protein expression,[10],absence
same,Cleaved caspase-3 protein expression,[10],absence
